Assay results: ChEMBL document CHEMBL2396529, “Synthesis and anticancer mechanism investigation of dual Hsp27 and tubulin inhibitors” (J Med Chem, 2013)
Activity calls are given as the source filed them. No cut-off for these calls is given here.

Key:
Bos taurus [1] = species on record: Bos taurus; experiment: Inhibition of bovine brain tubulin polymerization after 20 mins by spectrophotometric analysis in presence of GTP
SK-BR-3 [2] = experiment: Cell cycle arrest in human SKBR3 cells assessed as accumulation at G1 phase at 1 nM after 24 hrs by propidium iodide staining-based FACS flow cytometric analysis (reference value: 69.63%); type: functional
SK-BR-3 [3] = experiment: Induction of apoptosis in human SKBR3 cells assessed as increase in cleaved caspase-3 protein level at 5 to 15 nM after 24 hrs by Western blotting analysis; type: functional, cell-based
Procedure, shortened: (§1)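 SKBR-3 cells treated 24 h with 5, 10 and 15 nM against DMSO. Lysates (60 μg protein) resolved on 10% SDS-PAGE, transferred to PVDF, blocked in 5% milk/PBST and immunoblotted for cleaved caspase 3 and cleaved PARP with an HRP secondary.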

SK-BR-3 [4] = experiment: Cell cycle arrest in human SKBR3 cells assessed as accumulation at G1 phase at […] after 24 hrs by propidium iodide staining-based FACS flow cytometric analysis (reference value: 69.63%); type: functional
SK-BR-3 [5] = experiment: Cell cycle arrest in human SKBR3 cells assessed as accumulation at G2/M phase at 5 nM after 24 hrs by propidium iodide staining-based FACS flow cytometric analysis (reference value: 10.77%); type: functional
SK-BR-3 [6] = experiment: Effect on HER2 protein level human SKBR3 cells at 5 to 15 nM after 24 hrs by Western blotting analysis; type: functional, cell-based
SK-BR-3 [7] = experiment: Effect on STAT3 protein level human SKBR3 cells at 5 to 15 nM after 24 hrs by Western blotting analysis; type: functional, cell-based
SK-BR-3 [8] = experiment: Cell cycle arrest in human SKBR3 cells assessed as accumulation at S phase at […] after 24 hrs by propidium iodide staining-based FACS flow cytometric analysis (reference value: 16.34%); type: functional
Bos taurus [9] = species on record: Bos taurus; experiment: Inhibition of bovine brain tubulin polymerization at 1 uM after 15 mins by spectrophotometric analysis relative to control in presence of GTP
SK-BR-3 [10] = experiment: Cell cycle arrest in human SKBR3 cells assessed as accumulation at G1 phase at 50 nM after 24 hrs by propidium iodide staining-based FACS flow cytometric analysis (reference value: 69.63%); type: functional
SK-BR-3 [11] = experiment: Induction of apoptosis in human SKBR3 cells assessed as increase in cleaved PARP protein level at 5 to 15 nM after 24 hrs by Western blotting analysis; type: functional, cell-based; procedure, shortened: as §1
SK-BR-3 [12] = experiment: Cell cycle arrest in human SKBR3 cells assessed as accumulation at S phase at 1 nM after 24 hrs by propidium iodide staining-based FACS flow cytometric analysis (reference value: 16.34%); type: functional
SK-BR-3 [13] = experiment: Cell cycle arrest in human SKBR3 cells assessed as accumulation at subG1 phase at […] after 24 hrs by propidium iodide staining-based FACS flow cytometric analysis (reference value: 3.23%); type: functional
SK-BR-3 [14] = experiment: Cell cycle arrest in human SKBR3 cells assessed as accumulation at G2/M phase at […] after 24 hrs by propidium iodide staining-based FACS flow cytometric analysis (reference value: 10.77%); type: functional
SK-BR-3 [15] = experiment: Cell cycle arrest in human SKBR3 cells assessed as accumulation at G2/M phase at 50 nM after 24 hrs by propidium iodide staining-based FACS flow cytometric analysis (reference value: 10.77%); type: functional
SK-BR-3 [16] = experiment: Effect on EIF4E protein level human SKBR3 cells at 5 to 15 nM after 24 hrs by Western blotting analysis; type: functional, cell-based
SK-BR-3 [17] = experiment: Cell cycle arrest in human SKBR3 cells assessed as accumulation at subG1 phase at 1 nM after 24 hrs by propidium iodide staining-based FACS flow cytometric analysis (reference value: 3.23%); type: functional
SK-BR-3 [18] = experiment: Effect on HSP70 protein level human SKBR3 cells at 5 to 15 nM after 24 hrs by Western blotting analysis; type: functional, cell-based
SK-BR-3 [19] = experiment: Cell cycle arrest in human SKBR3 cells assessed as accumulation at subG1 phase at 5 nM after 24 hrs by propidium iodide staining-based FACS flow cytometric analysis (reference value: 3.23%); type: functional
SK-BR-3 [20] = experiment: Induction of HSP27 phosphorylation in human SKBR3 cells at 5 to 15 nM after 24 hrs by Western blotting analysis; type: functional, cell-based
Procedure, shortened: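 SKBR-3 cells exposed to 5, 10 and 15 nM for 24 h against DMSO, then lysed, sonicated and spun at 12000g for 10 min. 30 μg protein run on 10% SDS-PAGE and transferred to PVDF. Blocked with 5% milk in PBST, probed with specific primary antibodies and an HRP secondary. pHsp27 bands quantified and normalised to β-actin.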

SK-BR-3 [21] = experiment: Cell cycle arrest in human SKBR3 cells assessed as accumulation at G2/M phase at 1 nM after 24 hrs by propidium iodide staining-based FACS flow cytometric analysis (reference value: 10.77%); type: functional
SK-BR-3 [22] = experiment: Cell cycle arrest in human SKBR3 cells assessed as accumulation at subG1 phase at 50 nM after 24 hrs by propidium iodide staining-based FACS flow cytometric analysis (reference value: 3.23%); type: functional
[23] = biological target: Heat shock protein beta-1 (Homo sapiens) (UniProt P04792); experiment: Inhibition of HSP27 (unknown origin) assessed as increase in DTT-induced insulin B chain aggregation at 10 uM incubated for 5 mins prior to DTT-treatment measured after 30 mins by spectrophotometric analysis relative to control
Sequence of Heat shock protein beta-1 (Homo sapiens) (P04792 whole entry): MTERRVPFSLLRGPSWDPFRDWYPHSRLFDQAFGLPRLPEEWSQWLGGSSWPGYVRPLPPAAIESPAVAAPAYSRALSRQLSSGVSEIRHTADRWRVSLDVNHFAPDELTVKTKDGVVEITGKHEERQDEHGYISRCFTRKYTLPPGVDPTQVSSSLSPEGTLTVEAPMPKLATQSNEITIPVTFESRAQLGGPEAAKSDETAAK

SK-BR-3 [24] = experiment: Cell cycle arrest in human SKBR3 cells assessed as accumulation at S phase at 5 nM after 24 hrs by propidium iodide staining-based FACS flow cytometric analysis (reference value: 16.34%); type: functional
SK-BR-3 [25] = experiment: Effect on total HSP27 protein level human SKBR3 cells at 5 to 15 nM after 24 hrs by Western blotting analysis; type: functional, cell-based
SK-BR-3 [26] = experiment: Cell cycle arrest in human SKBR3 cells assessed as accumulation at G1 phase at 5 nM after 24 hrs by propidium iodide staining-based FACS flow cytometric analysis (reference value: 69.63%); type: functional
SK-BR-3 [27] = experiment: Antiproliferative activity against human SKBR3 cells after 48 hrs by MTT assay; type: functional, cell-based; conditions: SK-BR-3, 48 h
Procedure, shortened: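 MTT assay on SKBR-3 cells (RPMI 1640, 10% heat-inactivated FBS, 37 °C, 5% CO2), seeded 24 h before dosing, then exposed 48 h to a concentration series in DMSO (final ≤0.1%) with vehicle-matched controls. Afterwards 0.5 mg/mL MTT for 2 h, formazan dissolved in DMSO, A570 read, six replicates. IC50 from nonlinear regression.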

SK-BR-3 [28] = experiment: Cell cycle arrest in human SKBR3 cells assessed as accumulation at S phase at 50 nM after 24 hrs by propidium iodide staining-based FACS flow cytometric analysis (reference value: 16.34%); type: functional
Bos taurus [29] = species on record: Bos taurus; experiment: Inhibition of bovine brain tubulin polymerization at 100 nM after 15 mins by spectrophotometric analysis relative to control in presence of GTP
Bos taurus [30] = species on record: Bos taurus; experiment: Inhibition of bovine brain tubulin polymerization at 10 nM after 15 mins by spectrophotometric analysis relative to control in presence of GTP

## COc1ccc(OC)c(COc2cc(NC(=O)c3ccc(I)cc3)ccc2N(C)S(C)(=O)=O)c1
Bos taurus [1]
  inhibition: Dose-dependent effect
SK-BR-3 [2]
  Activity: 66.68%
SK-BR-3 [3]
  Activity: Active
SK-BR-3 [4]
  Activity: 60.08%
SK-BR-3 [5]
  Activity: 13.76%
SK-BR-3 [6]
  Activity: inactive
SK-BR-3 [7]
  Activity: inactive
SK-BR-3 [8]
  Activity: 9.49%
Bos taurus [9]
  inhibition: 64%
SK-BR-3 [10]
  Activity: 31.22%
SK-BR-3 [11]
  Activity: Active
SK-BR-3 [12]
  Activity: 8.45%
SK-BR-3 [13]
  Activity: 22.02%
SK-BR-3 [14]
  Activity: 8.1%
SK-BR-3 [15]
  Activity: 24.32%
SK-BR-3 [16]
  Activity: inactive
SK-BR-3 [17]
  Activity: 14.73%
SK-BR-3 [18]
  Activity: inactive
SK-BR-3 [19]
  Activity: 24.27%
SK-BR-3 [20]
  Activity: Active
SK-BR-3 [21]
  Activity: 9.24%
SK-BR-3 [22]
  Activity: 32.88%
[23]
  inhibition: 27%
SK-BR-3 [24]
  Activity: 9.51%
SK-BR-3 [25]
  Activity: inactive
SK-BR-3 [26]
  Activity: 51.84%
SK-BR-3 [27]
  IC50: 1.21 nM
SK-BR-3 [28]
  Activity: 11.39%

## COc1ccc(C(=O)Nc2ccc(N(C)S(C)(=O)=O)c(OCc3cc(OC)ccc3OC)c2)cc1
Bos taurus [1]
  inhibition: Dose-dependent effect
SK-BR-3 [2]
  Activity: 61.21%
SK-BR-3 [3]
  Activity: Active
SK-BR-3 [4]
  Activity: 34.91%
SK-BR-3 [5]
  Activity: 25.47%
SK-BR-3 [6]
  Activity: inactive
Bos taurus [29]
  inhibition: 19%
SK-BR-3 [7]
  Activity: inactive
SK-BR-3 [8]
  Activity: 8.92%
Bos taurus [9]
  inhibition: 66%
SK-BR-3 [11]
  Activity: Active
SK-BR-3 [12]
  Activity: 8.71%
SK-BR-3 [13]
  Activity: 27.43%
SK-BR-3 [14]
  Activity: 28.57%
SK-BR-3 [16]
  Activity: inactive
SK-BR-3 [17]
  Activity: 17.1%
SK-BR-3 [18]
  Activity: inactive
SK-BR-3 [19]
  Activity: 33.54%
SK-BR-3 [20]
  Activity: Active
SK-BR-3 [21]
  Activity: 12.78%
[23]
  inhibition: 9%
SK-BR-3 [24]
  Activity: 8.83%
SK-BR-3 [26]
  Activity: 32.02%
Bos taurus [30]
  inhibition: 5%
SK-BR-3 [27]
  IC50: 2.56 nM
